In ChEMBL document CHEMBL1134465, “Synthesis and evaluation of pteroic acid-conjugated nitroheterocyclic phosphoramidates as folate receptor-targeted alkylating agents” (J Med Chem, 2001):
pIC50: −log10 of the molar value.

Tests used:
[1] = system: A549; experiment: In vitro growth inhibition of human lung carcinoma cell line, A549 with low levels of folate receptors; assay type: functional, cell-based
Method in brief: (§1)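 Cells were seeded and grown 24 h at 37 °C in McCoy's 5A medium with 10% heat-inactivated FBS, penicillin 100 U/mL and streptomycin 100 μg/mL. Drug from DMSO stock was added in the same medium, with final DMSO <1%. Five serial 10-fold dilutions were tested, top final concentration 100 μg/mL.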

[2] = system: A498; experiment: In vitro growth inhibition of human kidney carcinoma cell line, A498 with low levels of folate receptors; assay type: functional, cell-based; method in brief: as §1
[3] = system: HT-29; experiment: In vitro growth inhibition of human tumor cell line, HT-29; assay type: functional, cell-based; method in brief: as §1
[4] = In vitro growth inhibition of human breast adrenocarcinoma cell line, MDA-231 with over expressed folate receptors; assay type: functional; settings: MDA-MB-231; method in brief: as §1
[5] = system: MIA PaCa-2; experiment: In vitro growth inhibition of human tumor cell line, PACA2; assay type: functional, cell-based; method in brief: as §1
[6] = system: PC-3; experiment: In vitro growth inhibition of human tumor cell line, PC3; assay type: functional, cell-based; method in brief: as §1
[7] = system: UMUC3; experiment: In vitro growth inhibition of human tumor cell line, UMUC3; assay type: functional, cell-based; method in brief: as §1
[8] = system: A549; experiment: In vitro growth inhibition of human lung carcinoma cell line, A549 with low levels of folate receptors in folate deficient medium; assay type: functional, cell-based
Method in brief: (§2)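 Cells were incubated with drug for 72 h in folate-deficient medium. Drug from DMSO stock was added with final DMSO <1%. Five serial 10-fold dilutions were tested, top final concentration 100 μg/mL. Viable cells were estimated by MTT and IC50 was derived.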

[9] = system: A498; experiment: In vitro growth inhibition of human kidney carcinoma cell line, A498 with low levels of folate receptors in folate deficient medium; assay type: functional, cell-based; method in brief: as §2
[10] = In vitro growth inhibition of human ovarian carcinoma cell line, IGROV with over expressed folate receptors; assay type: functional; method in brief: as §1
[11] = In vitro growth inhibition of human ovarian carcinoma cell line, IGROV with over expressed folate receptors in folate deficient medium; assay type: functional; method in brief: as §2
[12] = In vitro growth inhibition of human breast adrenocarcinoma cell line, MDA-231 with over-expressed folate receptors; assay type: functional; settings: MDA-MB-231; method in brief: as §1
[13] = In vitro growth inhibition of human breast adrenocarcinoma cell line, MDA-231 with over-expressed folate receptors in folate deficient medium; assay type: functional; settings: MDA-MB-231; method in brief: as §2

**Q.** What does the source list for `NC(CCCCNP(=O)(OCc1ccc([N+](=O)[O-])o1)N(CCCl)CCCl)C(=O)O` (stereo unspecified)?
**A.** pIC50 [1]: 4.39; pIC50 [2]: 4.59; pIC50 [3]: 4.70; pIC50 [4]: 4.80; pIC50 [5]: 5.62; pIC50 [6]: 4.68; pIC50 [7]: 6.21

**Q.** With `CCCNP(=O)(OCc1ccc([N+](=O)[O-])o1)N(CCCl)CCCl` (stereo unspecified) as the compound, how does the pIC50 [1] read?
**A.** Its pIC50 is 5.72.

**Q.** What about the pIC50 [2] of the same compound?
**A.** Its pIC50 is 5.85.

**Q.** And the pIC50 [3]?
**A.** Its pIC50 is 4.77.

**Q.** And the pIC50 [4]?
**A.** The pIC50 was 5.72.

**Q.** What about the pIC50 [5] of the same compound?
**A.** The pIC50 was 6.35.

**Q.** And the pIC50 [6]?
**A.** The pIC50 was 5.64.

**Q.** What about the pIC50 [7] of the same compound?
**A.** The pIC50 was 6.14.

**Q.** With `Nc1nc(O)c2nc(CNc3ccc(C(=O)NC(CCCCNP(=O)(OCc4ccc([N+](=O)[O-])o4)N(CCBr)CCBr)C(=O)O)cc3)cnc2n1` (stereo unspecified) as the compound, how does the pIC50 [1] read?
**A.** The pIC50 was 4.96.

**Q.** What about the pIC50 [8] of the same compound?
**A.** Its pIC50 is 4.64.

**Q.** What about the pIC50 [2] of the same compound?
**A.** The pIC50 was 4.96.

**Q.** What about the pIC50 [9] of the same compound?
**A.** The pIC50 was 4.72.

**Q.** What about the pIC50 [3] of the same compound?
**A.** The pIC50 was 6.52.

**Q.** And the pIC50 [10]?
**A.** The pIC50 was 6.08.

**Q.** What about the pIC50 [11] of the same compound?
**A.** The pIC50 was 6.24.

**Q.** And the pIC50 [12]?
**A.** Its pIC50 is 5.10.

**Q.** And the pIC50 [13]?
**A.** Its pIC50 is 5.44.

**Q.** And the pIC50 [5]?
**A.** Its pIC50 is 4.80.

**Q.** And the pIC50 [6]?
**A.** Its pIC50 is 4.96.

**Q.** And the pIC50 [7]?
**A.** The pIC50 was 5.28.
